In PMC7116464 (Biochemical pharmacology, 2019):

How the values were obtained:
[1] = tested on: Leishmania tarentolae promastigotes (LtP); test: Viability assay of LtP; type: cell-based; settings: calculated from IC50, J774/IC50, LtP
J774 macrophages = test: Viability assay of J774 cells; type: cell-based, murine; settings: Mus musculus, J774, read-out: IC50 J774
Procedure, shortened: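 J774A.1 macrophages seeded at 1 × 10^5/mL in DMEM/10% FCS and allowed to attach for 24 h (37 °C, 5% CO2). Wells washed with PBS and refilled with medium. Compounds added from 25 or 200 µM in five 1:5 serial dilutions, triplicate. After 24 h, 20 µM resazurin (final) added for 4 h; fluorescence read at ex 560/em 590 nm.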

[2] = tested on: Leishmania tarentolae promastigotes (LtP); type: cell-based; settings: for IC50: Leishmania tarentolae, read-out: IC50 in the absence of additional inhibitors; for influence on the antileishmanial action (IC50) of Asc and Art: PIH 100 µM, SnMP 50 µM, CrMP 50 µM, NAC 2 mM, LtP in YEM/PBS with 6 µM hemin
splenic parasite burden = settings: Art orally 25 mg/kg body weight vs SAG 20 mg/kg body weight; cited from earlier work
[3] = tested on: HO-like activity in LtP homogenates; test: Heme oxygenase-like activity; type: biochemical, Leishmania tarentolae
[4] = tested on: labile iron pool (LIP) in LtP; test: Low temperature EPR spectroscopy of the labile iron pool in LtP; type: cell-based, Leishmania tarentolae; settings: 1 mM EP, 1 h at 26 °C, EPR at 77 K
[5] = tested on: Leishmania tarentolae promastigotes (LtP); test: Metal; type: cell-based; settings: 0 - 3 days; for iron content in LtP: 10 µM SnMP or 1 µM ZnPP, ICP-OES
Procedure, shortened: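 Promastigotes (3.6 × 10^7/mL at day 0, OD600 0.3) grown in medium alone, with 10 µM SnMP or with 1 µM ZnPP for 0–3 days at 27 °C. After acid digestion (final 2 h at 75 °C), Fe measured by ICP-OES against 0.01–10 ppm standards. Sn measured by ICP-MS (120Sn, 0.1–100 ppb standards, isotope-corrected) after further 3-fold dilution. Results given as amol/cell.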

[6] = tested on: hemin degradation in LtP homogenates and SGF/MCF fractions; test: Hemin degradation in LtP homogenates and SGF/MCF subfractions by HPLC; type: biochemical, Leishmania tarentolae; settings: 40 µM ZnPP, 7 µM hemin, 0, 2 or 4 h at 26 °C
Procedure, shortened: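 LtP homogenates from hypo-osmotic lysis and freeze–thaw (37 mg protein/mL), or pooled SGF/MCF pellets from differential centrifugation (3.7 mg protein/mL). Samples diluted in phosphate buffer pH 7.4 with 7 µM hemin plus 1.1 mM NADPH or 40 µM ZnPP; 0, 2 or 4 h at 26 °C. Hemin followed by HPLC-UV, normalised to 0 h; mean ± SD, n = 3.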

[7] = SnMP or CrMP 38 µM, 77 µM, hemin 6.67 µM, NADPH 1 mM, RLS, 27 °C, 30 min

Molecule	IC50, J774/IC50, LtP (selectivity index) [1]	IC50 (J774 macrophages)	influence on the antileishmanial action (IC50) of Asc and Art [2]	further results
C[C@H]1[C@H](OC(=O)CCC(=O)O)O[C@@H]2O[C@@]3(C)CC[C@H]4[C@H](C)CC[C@@H]1[C@@]24OO3 [Arsu, artesunate]	9	16.9 ± 5.2 µM	–	–
C[C@@H]1CC[C@H]2[C@@H](C)C(=O)O[C@@H]3O[C@@]4(C)CC[C@@H]1[C@]32OO4 [Art, artemisinin]	–	192 ± 41.1 µM	–	IC50 [2]: 2.96 ± 0.71 µM; splenic parasite burden (splenic parasite burden): reduce the splenic parasite burden slightly more than sodium antimony gluconate (SAG); HO-like activity (bilirubin formation) ([3]; Art 500 µM in the presence of catalase 2520 U/mL): inhibited the HO-like activity in LtP homogenates; influence on the redox state of the LIP (apparent Fe3+) [4]: influences the redox state of the LIP in LtP to a much lesser extent than Asc
CC(C)C12C=CC(C)(CC1)OO2 (centres unmarked) [Asc, Ascaridole]	7	202 ± 38.2 µM	–	IC50 [2]: 28.3 ± 6.7 µM
C[C@H]1[C@@H](O)O[C@@H]2O[C@@]3(C)CC[C@H]4[C@H](C)CC[C@@H]1[C@@]24OO3 [DHA, dihydroartemisinin]	20	14.8 ± 6.49 µM	–	–
C[C@@H]1CC[C@H]2[C@@H](C)C(=O)O[C@@H]3O[C@@]4(C)CC[C@@H]1[C@]32O4 [DeoxyArt, deoxyartemisinin]	1	> 200 µM	–	–
CC(=O)N[C@@H](CS)C(=O)O [NAC, N-acetylcysteine]	–	–	inhibited the action of Asc and even stronger that of Art	–
Cc1ncc(CO)c(/C=N/NC(=O)c2ccncc2)c1O [PIH, Pyridoxal isonicotinoyl hydrazone]	–	–	non-selectively inhibited the action of both Asc and Art in a similar fashion	–
N=C(N)c1ccc(OCCCCCOc2ccc(C(=N)N)cc2)cc1 [Pen, pentamidine isethionate]	15	12.3 ± 3.96 µM	–	–
C=CC1=C(C)c2cc3[n-]c(cc4nc(cc5[n-]c(cc1n2)c(C)c5C=C)C(C)=C4CCC(=O)O)c(CCC(=O)O)c3C.[Zn+2] [ZnPP, zinc protoporphyrin]	–	–	–	iron content in LtP [5]: small decline but no total inhibition of iron import into LtP; hemin degradation [6]: strongly inhibited
Tin mesoporphyrin [SnMP]	–	–	inhibited the antileishmanial activity of Art stronger than that of Asc	iron content in LtP [5]: almost identical over several days; Sn accumulation in LtP ([5]; 10 µM SnMP, ICP-MS): taken up into LtP; HO-like activity (bilirubin formation) [3, 7]: inhibit this HO-like activity
chromium mesoporphyrin [CrMP]	–	–	inhibited the antileishmanial activity of Art stronger than that of Asc	HO-like activity (bilirubin formation) [3, 7]: inhibit this HO-like activity
